In article PMC8063330 (Oncology Letters, 2021):

How the values were obtained:
c-myc in SNU-638 cells = test: c-myc level by western blotting in SNU-638; format: cell-based; conditions: 24 h
Outline: (§1)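 Cells grown in RPMI-1640 with 10% FBS and exposed to test compound. Lysates run on SDS-PAGE and immunoblotted for c-Myc with tubulin as loading reference. HRP secondaries, ECL detection.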

c-myc in MKN-45 cells = test: c-myc level by western blotting in MKN-45; format: cell-based; conditions: 24 h
Outline: as §1

`CCNC(=O)C[C@@H]1N=C(c2ccc(Cl)cc2)c2cc(OC)ccc2-n2c(C)nnc21` [I-BET-762] was tested, and the c-myc level (c-myc in SNU-638 cells) was “downregulated the c-myc level” and the c-myc level (c-myc in MKN-45 cells) was “did not downregulate the c-myc level”.
